For assay [1], the system named is MT4. Kind of assay: Selectivity index for CC50 (cytotoxic concentration based on the reduction of the viability of mock-infected MT-4 cells) to that of EC50 against HIV-1. It is filed as functional. The essentials:
(§1)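 MT-4 cells at 3 × 10^5 cells/mL were infected with HIV-1 IIIB or HIV-2 ROD at 100 CCID50/mL, or mock-infected, alongside serial compound dilutions. Viability was read by MTT after 5 days at 37 °C. CC50 comes from mock-infected cells and EC50 from protection against cytopathicity. Index = CC50/EC50.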

For assay [2], the system named is MT4. Kind of assay: Effective concentration to achieve 50% protection of MT-4 cells against the cytopathic effect of HIV-1. It is filed as functional, cell-based. (In general: Damage to the host cells serves as the signal in cytopathic effect assays.)
In assay [3] the test system is HuT78. Kind of assay: Giant-cell formation between persistently HIV-1 infected HUT-78 cells and uninfected MOLT-4 cells. The format is functional, cell-based. In a few lines:
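MOLT-4 cells were co-cultured with an equal number of HUT-78 cells persistently infected with HIV-1 IIIB or HIV-2 ROD, with varying compound concentrations. Syncytia were counted by flow cytofluorography after 24 h. EC50 is the concentration giving 50% protection against giant-cell formation.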

A short description of assay [4]: In vitro anticoagulant activity determined by clotting test of activated partial thromboplastin time (APTT) on a pool of human plasma. It is filed as functional. The essentials: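 Activated partial thromboplastin time clotting test on pooled human plasma, run on an automatic coagulometer. Activities were calculated according to the European Pharmacopoeia.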
For assay [5], the system named is MT4. The assay can be described thus: Effective concentration to achieve 50% protection of MT-4 cells against the cytopathic effect of HIV-2. The format is functional, cell-based.
Assay [6] concerns MT4. Kind of assay: Selectivity index for CC50 (cytotoxic concentration based on reduction of viability of mock-infected MT-4 cells) to that of EC50 against HIV-2. The format is functional. In a few lines: as §1
Where [7] appears, read: Homo sapiens, MT4, read-out: EC50.
Where [8] appears, read: Homo sapiens, HuT78, read-out: EC50.

The EC50 is the concentration that produces a half-maximal response.

SMILES strings stand for the structures.

Consider `CCCCOC(=O)/C=C(\COC(=O)CCC)OC1OC(COS(=O)(=O)[O-])C(OC2OC(C(=O)OCCCC)C(OC3OC(COS(=O)(=O)[O-])C(OC4OC(C(=O)OCCCC)C(OC5OC(COS(=O)(=O)[O-])C(O)C(OC(=O)CCC)C5NC(C)=O)C(OC(=O)CCC)C4OS(=O)(=O)[O-])C(OC(=O)CCC)C3NC(C)=O)C(OC(=O)CCC)C2OS(=O)(=O)[O-])C(OC(=O)CCC)C1NC(C)=O.[Na+].[Na+].[Na+].[Na+].[Na+]` (stereo unspecified), for which the Selectivity index in assay [1] is recorded as greater than 217; in assay [6], greater than 192. In addition, the EC50 was 2.3 µg/mL in assay [2] (setting [7]), 15 µg/mL in assay [3] (setting [8]), 15 µg/mL in assay [3] (hut78) and 2.6 µg/mL in assay [5] (setting [7]). In assay [4], this compound came in with an APTT of 1.3 IU mg-1.

Turning to `O=C([O-])/C=C(\COC(=O)c1ccccc1)OC1OC(COS(=O)(=O)[O-])C(OC2OC(C(=O)[O-])C(OC3OC(COS(=O)(=O)[O-])C(OC4OC(C(=O)[O-])C(OC5OC(COS(=O)(=O)[O-])C(O)C(OC(=O)c6ccccc6)C5NS(=O)(=O)[O-])C(OC(=O)c5ccccc5)C4OS(=O)(=O)[O-])C(OC(=O)c4ccccc4)C3NS(=O)(=O)[O-])C(OC(=O)c3ccccc3)C2OS(=O)(=O)[O-])C(OC(=O)c2ccccc2)C1NS(=O)(=O)[O-].[Na+].[Na+].[Na+].[Na+].[Na+].[Na+].[Na+].[Na+].[Na+].[Na+].[Na+]` (stereo unspecified), the values for the Selectivity index in assay [1] and in assay [6] were greater than 5000 and greater than 2500, respectively. In addition, the values for the 50% effective concentration (EC50) in assay [2] (setting [7]), in assay [3] (setting [8]) and in assay [5] (setting [7]) were 0.1 µg/mL, 3 µg/mL and 0.2 µg/mL, respectively. This compound had an APTT in assay [4] of 8 IU mg-1.

Regarding `O=C([O-])/C=C(\COC(=O)CCC(=O)[O-])OC1OC(COS(=O)(=O)[O-])C(OC2OC(C(=O)[O-])C(OC3OC(COS(=O)(=O)[O-])C(OC4OC(C(=O)[O-])C(OC5OC(COS(=O)(=O)[O-])C(O)C(OC(=O)CCC(=O)[O-])C5NS(=O)(=O)[O-])C(OC(=O)CCC(=O)[O-])C4OS(=O)(=O)[O-])C(OC(=O)CCC(=O)[O-])C3NS(=O)(=O)[O-])C(OC(=O)CCC(=O)[O-])C2OS(=O)(=O)[O-])C(OC(=O)CCC(=O)[O-])C1NS(=O)(=O)[O-].[Na+].[Na+].[Na+].[Na+].[Na+].[Na+].[Na+].[Na+].[Na+].[Na+].[Na+].[Na+].[Na+].[Na+].[Na+].[Na+].[Na+]` (stereo unspecified), the Selectivity index in assay [1] is listed as greater than 2500; in assay [6], greater than 100. Besides, the EC50 is 0.2 µg/mL in assay [2] (setting [7]), greater than 100 µg/mL in assay [3] (setting [8]) and 5 µg/mL in assay [5] (setting [7]). The APTT in assay [4] is recorded as 3.1 IU mg-1.

Consider `CCCC(=O)OCC1OC(OC2C(C(=O)[O-])OC(OC3C(NC(C)=O)C(OC4C(C(=O)[O-])OC(C)C(OC(=O)CCC)C4O)OC(COC(=O)CCC)C3OS(=O)(=O)[O-])C(OC(=O)CCC)C2OC(=O)CCC)C(NC(C)=O)C(OC)C1OS(=O)(=O)[O-].[Na+].[Na+].[Na+].[Na+]` (stereo unspecified), for which the Selectivity index came to 8 in assay [1] and 25 in assay [6]. The EC50 in assay [2] (setting [7]) was 54.2 µg/mL; in assay [3] (setting [8]), greater than 100 µg/mL; in assay [5] (setting [7]), 18 µg/mL. In assay [4], the APTT came to 3.7 IU mg-1.

On to `CCCCCC(=O)O[C@@H]1[C@@H](OC(C)=O)[C@H](O[C@H]2[C@H](OS(=O)(=O)[O-])[C@@H](NS(=O)(=O)[O-])[C@@H](O[C@H]3[C@H](OC(=O)CCCCC)[C@@H](OS(=O)(=O)[O-])[C@H](O[C@H]4[C@H](OC(=O)CCCCC)[C@@H](CO)O[C@@H]4COS(=O)(=O)[O-])O[C@H]3C(=O)[O-])O[C@@H]2COS(=O)(=O)[O-])O[C@H](C(=O)[O-])[C@H]1O[C@H]1O[C@H](COS(=O)(=O)[O-])[C@@H](O[C@@H]2O[C@@H](C(=O)[O-])[C@@H](O)[C@H](OC(=O)CCCCC)[C@H]2OC(C)=O)[C@H](OC(=O)CCCCC)[C@H]1NC(C)=O.[Na+].[Na+].[Na+].[Na+].[Na+].[Na+].[Na+].[Na+].[Na+]`, for which the Selectivity index is listed as less than 1 in assay [1] and 9 in assay [6]. Also, the figures for the EC50 in assay [2] (setting [7]), in assay [3] (setting [8]) and in assay [5] (setting [7]) were greater than 100 µg/mL, 8.9 µg/mL and 5.4 µg/mL, respectively. In assay [4], this compound returned an APTT of 4 IU mg-1.

In the case of `CCCC(=O)O[C@@H]1[C@@H](OC(C)=O)[C@H](O[C@H]2[C@@H](OS(=O)(=O)[O-])[C@@H](NS(=O)(=O)[O-])[C@@H](O[C@@H]3C(C(=O)[O-])O[C@@H](O[C@H]4[C@H](OC(=O)CCC)[C@@H](CO)O[C@@H]4COS(=O)(=O)[O-])[C@H](OS(=O)(=O)[O-])[C@H]3OC(=O)CCC)O[C@@H]2COS(=O)(=O)[O-])O[C@H](C(=O)[O-])[C@H]1O[C@H]1O[C@H](COS(=O)(=O)[O-])[C@@H](O[C@@H]2O[C@@H](C(=O)[O-])[C@@H](O)[C@H](OC(=O)CCC)[C@H]2OC(C)=O)[C@H](OC(=O)CCC)[C@H]1NC(C)=O.[Na+].[Na+].[Na+].[Na+].[Na+].[Na+].[Na+].[Na+].[Na+]` (stereo partly specified), the Selectivity index in assay [1] came to 89; in assay [6], 15.4. The results for the EC50 in assay [2] (setting [7]), in assay [3] (setting [8]) and in assay [5] (setting [7]) were 0.53 µg/mL, 15.4 µg/mL and 0.24 µg/mL, respectively. In addition, the APTT in assay [4] is given as 11 IU mg-1.

With `CC(=O)N[C@H]1[C@@H](O[C@H]2[C@H](OC(C)=O)[C@@H](OC(C)=O)[C@H](O[C@H]3[C@@H](OS(=O)(=O)[O-])[C@@H](NS(=O)(=O)[O-])[C@@H](O[C@@H]4C(C(=O)[O-])O[C@@H](O[C@H]5[C@H](OC(C)=O)[C@@H](CO)O[C@@H]5COS(=O)(=O)[O-])[C@H](OS(=O)(=O)[O-])[C@H]4OC(C)=O)O[C@@H]3COS(=O)(=O)[O-])O[C@@H]2C(=O)[O-])O[C@H](COS(=O)(=O)[O-])[C@@H](O[C@@H]2O[C@@H](C(=O)[O-])[C@@H](O)[C@H](OC(C)=O)[C@H]2OC(C)=O)[C@@H]1OC(C)=O.[Na+].[Na+].[Na+].[Na+].[Na+].[Na+].[Na+].[Na+].[Na+]` (stereo partly specified), the Selectivity index in assay [1] was found to be 76; in assay [6] it was 1087. Moreover, the EC50 in assay [2] (setting [7]) worked out at 6.5 µg/mL; in assay [3] (setting [8]), 6.4 µg/mL; in assay [5] (setting [7]) it was 0.46 µg/mL. In assay [4], the APTT turned out to be 26 IU mg-1.

`CCCCCC(=O)OC/C(=C\C(=O)[O-])OC1OC(COS(=O)(=O)[O-])C(OC2OC(C(=O)[O-])C(OC3OC(COS(=O)(=O)[O-])C(OC4OC(C(=O)[O-])C(OC5OC(CS(=O)(=O)[O-])C(O)C(OC(=O)CCCCC)C5NS(=O)(=O)[O-])C(OC(=O)CCCCC)C4OS(=O)(=O)[O-])C(OC(=O)CCCCC)C3NS(=O)(=O)[O-])C(OC(=O)CCCCC)C2OS(=O)(=O)[O-])C(OC(=O)CCCCC)C1NS(=O)(=O)[O-].[Na+].[Na+].[Na+].[Na+].[Na+].[Na+].[Na+].[Na+].[Na+].[Na+].[Na+]` (stereo in doubt; 2e): the Selectivity index is listed as greater than 1613 in assay [1] and greater than 294 in assay [6]. For the same compound, the EC50 was found to be 0.31 µg/mL in assay [2] (mt4), 2.9 µg/mL in assay [3] (hut78) and 1.71 µg/mL in assay [5] (mt4). In assay [4], the APTT was 7 IU mg-1.

On to `CCCC(=O)OC/C(=C\C(=O)[O-])O[C@H]1O[C@H](COS(=O)(=O)[O-])[C@@H](O[C@@H]2O[C@@H](C(=O)[O-])[C@@H](O[C@H]3O[C@H](COS(=O)(=O)[O-])[C@@H](O[C@@H]4O[C@@H](C(=O)[O-])[C@@H](O[C@H]5O[C@H](CS(=O)(=O)[O-])[C@@H](O)[C@H](OC(=O)CCC)[C@H]5NS(=O)(=O)[O-])[C@H](OC(=O)CCC)[C@H]4OS(=O)(=O)[O-])[C@H](OC(=O)CCC)[C@H]3NS(=O)(=O)[O-])[C@H](OC(=O)CCC)[C@H]2OS(=O)(=O)[O-])[C@H](OC(=O)CCC)[C@H]1NS(=O)(=O)[O-].[Na+].[Na+].[Na+].[Na+].[Na+].[Na+].[Na+].[Na+].[Na+].[Na+].[Na+]` (stereo in doubt; 3d), for which the Selectivity index in assay [1] is on record as 1480; in assay [6] it was 914. The results for the EC50 in assay [2] (mt4), in assay [3] (hut78) and in assay [5] (mt4) were 0.21 µg/mL, 10.3 µg/mL and 0.36 µg/mL, respectively. Besides, in assay [4], the APTT is 9 IU mg-1.

For `CCCC(=O)OC/C(=C\C(=O)[O-])O[C@H]1O[C@H](COS(=O)(=O)[O-])[C@@H](O[C@@H]2O[C@@H](C(=O)[O-])[C@@H](O[C@H]3O[C@H](COS(=O)(=O)[O-])[C@@H](O[C@@H]4O[C@@H](C(=O)[O-])[C@@H](O[C@H]5O[C@H](CS(=O)(=O)[O-])[C@@H](O)[C@H](OC(=O)CCC)[C@H]5NS(=O)(=O)[O-])[C@H](OC(=O)CCC)[C@H]4OS(=O)(=O)[O-])[C@H](OC(=O)CCC)[C@H]3NS(=O)(=O)[O-])[C@H](OC(=O)CCC)[C@H]2OS(=O)(=O)[O-])[C@H](OC(=O)CCC)[C@H]1NS(=O)(=O)[O-].[Na+].[Na+].[Na+].[Na+].[Na+].[Na+].[Na+].[Na+].[Na+].[Na+].[Na+]` (stereo in doubt; 3e), the results for the Selectivity index in assay [1] and in assay [6] were 1357 and 1261, respectively. The EC50 in assay [2] (mt4) stood at 0.26 µg/mL; in assay [3] (hut78) it was 1.5 µg/mL; in assay [5] (mt4), 0.28 µg/mL. The same compound yielded an APTT in assay [4] of 11 IU mg-1.

The values above are taken from ChEMBL document CHEMBL1126896, “Preparation and anti-HIV activity of O-acylated heparin and dermatan sulfate derivatives with low anticoagulant effect” (J Med Chem, 1993).
